From ChEMBL document CHEMBL1126043, “Novel thiazolidine-2,4-diones as potent euglycemic agents” (1992) come the findings set out here.

Assay [1] has as its system Mus musculus. In words: In vivo euglycemic activity of the compound (administered by oral gavage) in C57/6J-ob/ob mice is measured by normalization of blood glucose levels at a dose of 0.1(mg/kg). Format: functional. A digest of the protocol:
(§1)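 Mice bled from retro-orbital sinus into tubes with 2% sodium heparin for baseline glucose, then dosed by oral gavage once daily for 4 days in 0.25% (w/v) methylcellulose in water, no pH adjustment (0.1 mL per 20 g). Bled 24 h after fourth dose. Samples centrifuged 2 min at 10000g. Plasma glucose measured by hexokinase UV method. Results scaled to vehicle (0%) and ciglitazone 50 mg/kg (100%).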

In assay [2] the test system is Mus musculus. Description: In vivo euglycemic activity of the compound (administered by oral gavage) in C57/6J-ob/ob mice is measured by normalization of blood glucose levels at a dose of 0.25(mg/kg). Type of assay: functional. An outline of the steps: as §1
The subject of assay [3] is Mus musculus. Description: In vivo euglycemic activity (administered by oral gavage) in C57/6J-ob/ob mice by normalization of blood glucose levels at a dose of 0.5 mg/kg. Format: functional. A digest of the protocol:
as §1

For assay [4], the system named is Mus musculus. In words: In vivo euglycemic activity (administered by oral gavage) in C57/6J-ob/ob mice by normalization of blood glucose levels at a dose of 1 mg/kg. Type of assay: functional. A digest of the protocol: as §1
Assay [5] deals with Mus musculus. Description: In vivo euglycemic activity of the compound (administered by oral gavage) in C57/6J-ob/ob mice is measured by normalization of blood glucose levels at a dose of 1(mg/kg). Type of assay: functional. An outline of the steps: as §1
Assay [6] has as its system Mus musculus. In words: In vivo euglycemic activity of the compound (administered by oral gavage) in C57/6J-ob/ob mice is measured by normalization of blood glucose levels at a dose of 10(mg/kg). Type of assay: functional. An outline of the steps: as §1
Assay [7] deals with Mus musculus. In words: In vivo euglycemic activity of the compound (administered by oral gavage) in C57/6J-ob/ob mice is measured by normalization of blood glucose levels at a dose of 5(mg/kg).
For assay [8], the system named is Mus musculus. In words: In vivo euglycemic activity (administered by oral gavage) in C57/6J-ob/ob mice by normalization of blood glucose levels at a dose of 10 mg/kg. Type of assay: functional. A digest of the protocol: as §1
The subject of assay [9] is Mus musculus. In words: In vivo euglycemic activity of the compound (administered by oral gavage) in C57/6J-ob/ob mice is measured by normalization of blood glucose levels at a dose of 0.05(mg/kg). Type of assay: functional. An outline of the steps: as §1
Assay [10] concerns Mus musculus. In words: In vivo euglycemic activity of the compound (administered by oral gavage) in C57/6J-ob/ob mice is measured by normalization of blood glucose levels at a dose of 2.5(mg/kg). Format: functional. A digest of the protocol:
as §1

Assay [11] has as its system Mus musculus. Description: In vivo euglycemic activity (administered by oral gavage) in C57/6J-ob/ob mice measured by normalization of blood glucose levels at a dose of 5 mg/kg. Type of assay: functional.
Assay [12] has as its system Mus musculus. Description: In vivo euglycemic activity of the compound (administered by oral gavage) in C57/6J-ob/ob mice is measured by normalization of blood glucose levels at a dose of 50(mg/kg). Format: functional.

Take `Cc1oc(-c2ccccc2)nc1C/C=C/c1ccc(CC2SC(=O)NC2=O)cc1` (stereo unspecified): the Normalization with Mus musculus [1] was found to be 29%; in the assay with Mus musculus [2] it was 74%; in the assay on Mus musculus [3] it was 84%.
Taken in the same sequence, the figures for `Cc1ccc(-c2nc(CCC(=O)c3ccc(CC4SC(=O)NC4=O)cc3)c(C)o2)o1` (stereo unspecified) were 47%, 87% and 68%.
With `Cc1oc(-c2ccccc2)nc1CCC(=O)c1ccc(/C=C2\SC(=O)NC2=O)cc1`, the values for the Normalization in the assay on Mus musculus [1], in the assay with Mus musculus [3] and in the assay on Mus musculus [4] were 43%, 81% and 84%, respectively.
Turning to `Cc1ccc(-c2nc(CCC(=O)c3ccc(CC4SC(=O)NC4=O)cc3)c(C)o2)cc1` (stereo unspecified), the Normalization with Mus musculus [2] was determined as 15%; with Mus musculus [3], 47%; in the assay on Mus musculus [5], 47%.
In the assay on Mus musculus [6], `O=C1NC(=O)C(Cc2ccc(C(=O)COc3ccccc3)cc2)S1` (stereo unspecified) gave a Normalization of 7%.
For `COc1ccccc1/C=C/C(=O)c1ccc(CC2SC(=O)NC2=O)cc1` (stereo unspecified), the Normalization in the assay with Mus musculus [7] stood at 50%; in the assay with Mus musculus [8] it was 66%.
Turning to `Cc1oc(-c2ccc(C(F)(F)F)cc2)nc1CCC(=O)c1ccc(CC2SC(=O)NC2=O)cc1` (stereo unspecified), the Normalization in the assay on Mus musculus [1] worked out at 88%; in the assay with Mus musculus [2], 81%; with Mus musculus [3], 69%; with Mus musculus [4] it was 86%.
On to `Cc1oc(-c2ccccc2)nc1CCC(O)c1ccc(CC2SC(=O)NC2=O)cc1` (stereo unspecified), for which the Normalization in the assay with Mus musculus [1] was found to be 93%; with Mus musculus [2], 85%; in the assay with Mus musculus [9] it was 72%; in the assay with Mus musculus [3], 100%.
Take `Cc1oc(-c2ccccc2)nc1CCC(=O)c1ccc(CC2SC(=O)NC2=O)cc1` (stereo unspecified) [DARGLITAZONE]: the Normalization in the assay on Mus musculus [1] is 83%; in the assay on Mus musculus [2], 88%; in the assay on Mus musculus [3], 97%; with Mus musculus [10], 88%; in the assay with Mus musculus [8], 100%; with Mus musculus [4], 100%. The same compound registered a Normalization with Mus musculus [11] of 100%.
`CC1(COc2ccc(CC3SC(=O)NC3=O)cc2)CCCCC1` (stereo unspecified) [CIGLITAZONE] showed a Normalization in the assay on Mus musculus [12] of 100%.
